Reference: PubChem BioAssay
The source made the active and inactive calls.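 How the source made its calls, unless noted: active means viability at or under a set limit in both replicates, limit being median viability minus 3 SD (cut at about 48% in these data, passing the limit was not always enough); inconclusive means at or under the limit in just one replicate; inactive means at or above the limit in both replicates.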

Key:
[1] = Her2 expression decrease, cell viability multiplex – SKBR3 breast tumor cells, AlphaScreen, ATP viability, primary screen (AID 461;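 active means Her2 level under about 52% in both replicate screens, with viability over 70% of control, limit read from the data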;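 on Her2 level: lower value means less Her2 protein in the cells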;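 on viability: percent of carrier control wells set as 100% viability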); conditions: SKBR3 Her2 protein level, 18-24 h, measured here: SKBR3 viability, ATP luminescence, at 10 µM
[2] = target: Receptor tyrosine-protein kinase erbB-2 (Homo sapiens) (UniProt P04626); experiment: as above; conditions: 18-24 h, at 10 µM, stronger effect = lower value
[3] = reduced viability of SK-BR-3 breast cancer cells – cell-based, 24 h, human, pilot screen (AID 572;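 active means viability at or below 10% of carrier control in both of two separate runs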;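 further: compound exposure lasted between 18 and 24 h rather than exactly 24 h; 100% = carrier-treated control wells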); conditions: SK-BR-3 viability, CellTiter-Glo luminescence, at 10 µM, stronger effect = lower value
[4] = HUVEC growth inhibition – cell-based, human, primary screen (AID 575;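 active means viability at or below 30% in both replicate assays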;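 further: 100% = median of untreated cell wells with 0.1% DMSO on each plate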); conditions: HUVEC proliferation, CellTiter-Glo luminescence, 72 h; at 10 µM; stronger effect = lower value
Summary of the method: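 Test system: primary human umbilical vein endothelial cells; medium: endothelial basal medium with 2% FBS plus growth supplements; dosing: 10 µM compound only; times: 72 h treatment at 37 °C; signal: CTG luminescence; read-out: % viability relative to median vehicle-well signal on each plate; control set: vehicle and MePR control wells; plate: 384-well, collagen-coated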

[5] = H69AR cell proliferation blockers – human, duplicate replicates, primary screen (AID 580); conditions: H69AR lung tumor cells viability, ATP luminescence, 72 h; at 10 µM; stronger effect = lower value;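 further: 100% = mean luminescence of untreated wells and 0% = no signal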
[6] = MRP1 drug-resistance reversers in H69AR cells – cell-based, doxorubicin co-treatment, pilot screen (AID 601;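 active means viability loss from added drug above about 55%, and viability with drug at most 40%, in both replicates, limit read from the data, passing the limit was not always enough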); conditions: CellTiter-Glo, 72 h, at 10 µM; for differential viability (reversal): stronger effect = higher value
[7] = yeast transport mutant growth inhibition pilot in 384-well plates, post-Golgi transport modulator project (AID 636; in the data active means inhibition above about 31%); conditions: absorbance 615 nm, about 18 h, stronger effect = higher value
[8] = growth suppression of yeast trafficking mutant, preliminary HTS, modulators of trafficking downstream of Golgi apparatus project, 1536-format plate, OD 615 nm (AID 637; in the data active means inhibition above about 30%); conditions: yeast transport mutant growth, absorbance 615 nm, 18 h; stronger effect = higher value
[9] = H69AR cells + 2 uM doxorubicin, measured here: viability with 2 uM doxorubicin, stronger effect = lower value
[10] = H69AR cells, compound alone cytotoxicity

Chain of Receptor tyrosine-protein kinase erbB-2 (Homo sapiens) (P04626 whole entry, looked up): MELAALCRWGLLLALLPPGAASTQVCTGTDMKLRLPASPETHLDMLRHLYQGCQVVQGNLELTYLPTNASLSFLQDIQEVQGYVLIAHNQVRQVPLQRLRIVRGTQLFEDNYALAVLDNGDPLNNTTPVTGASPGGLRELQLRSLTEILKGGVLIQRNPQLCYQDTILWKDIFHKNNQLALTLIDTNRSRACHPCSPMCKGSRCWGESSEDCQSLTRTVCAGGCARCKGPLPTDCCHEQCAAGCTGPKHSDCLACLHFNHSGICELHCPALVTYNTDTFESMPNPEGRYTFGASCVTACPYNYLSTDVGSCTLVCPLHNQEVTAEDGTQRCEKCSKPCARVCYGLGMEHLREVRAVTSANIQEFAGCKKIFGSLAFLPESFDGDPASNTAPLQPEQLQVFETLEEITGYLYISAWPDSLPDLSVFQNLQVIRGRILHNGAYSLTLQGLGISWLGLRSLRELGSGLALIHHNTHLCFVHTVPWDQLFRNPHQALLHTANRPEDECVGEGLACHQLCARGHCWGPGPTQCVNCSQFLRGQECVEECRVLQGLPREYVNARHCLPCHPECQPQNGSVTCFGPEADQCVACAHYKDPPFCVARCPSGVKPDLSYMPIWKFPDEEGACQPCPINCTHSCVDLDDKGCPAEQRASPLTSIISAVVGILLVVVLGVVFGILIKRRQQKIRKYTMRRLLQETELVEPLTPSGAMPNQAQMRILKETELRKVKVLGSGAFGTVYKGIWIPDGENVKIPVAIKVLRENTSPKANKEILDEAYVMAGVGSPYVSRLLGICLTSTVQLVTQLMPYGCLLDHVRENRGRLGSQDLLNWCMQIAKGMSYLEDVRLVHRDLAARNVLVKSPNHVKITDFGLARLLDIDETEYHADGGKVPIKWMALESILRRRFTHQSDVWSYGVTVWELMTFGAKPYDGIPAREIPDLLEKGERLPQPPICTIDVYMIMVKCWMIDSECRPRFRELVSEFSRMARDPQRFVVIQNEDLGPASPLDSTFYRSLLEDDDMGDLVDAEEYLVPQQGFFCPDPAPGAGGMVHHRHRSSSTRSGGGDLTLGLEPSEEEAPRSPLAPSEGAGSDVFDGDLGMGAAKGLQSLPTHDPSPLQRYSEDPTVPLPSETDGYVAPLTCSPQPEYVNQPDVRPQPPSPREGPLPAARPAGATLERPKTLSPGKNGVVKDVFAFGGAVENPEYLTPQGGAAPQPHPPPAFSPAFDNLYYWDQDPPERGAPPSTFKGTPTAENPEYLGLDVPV

Compound | viability [1] [%] | Her2 level [2] | viability [3] | viability [4] | viability [5] | differential viability (reversal) ([6]; H69AR cells + 2 uM doxorubicin) | viability [6, 9] [%] | viability [6, 10] [%] | inhibition [7] | inhibition [8]
CC(=O)c1c(C)oc2ccc(NS(=O)(=O)c3ccc(O)c(C(=O)O)c3)cc12 | 92 | 78.5% (inactive) | 92% (inactive) | 105% (inactive) | 94% (inactive) | 3.09% (inactive) | 90.9 | 94 | -6.22% (inactive) | 0.79% (inactive)
CCC(NS(=O)(=O)c1ccc(C)cc1)C(=O)N1CCC2(O)CCCCC2C1 (stereo not given) | 94 | 105% (inactive) | 94% (inactive) | 90.7% (inactive) | 94.5% (inactive) | 5.91% (inactive) | 88.6 | 94.5 | -3.2% (inactive) | -1.8% (inactive)
Cc1cc(NC(=O)CCOc2ccccc2)no1 | 85.5 | 96.5% (inactive) | 85.5% (inactive) | 87% (inactive) | 88.6% (inactive) | 2.89% (inactive) | 85.7 | 88.6 | -2.34% (inactive) | 1% (inactive)
CCOc1ccc(NC(=O)C2CC(=O)N(C(C)C)C2)cc1 (stereo not given) | 103 | 82% (inactive) | 103% (inactive) | 114% (inactive) | 99.7% (inactive) | 7% (inactive) | 92.7 | 99.7 | -2% (inactive) | 0.49% (inactive)
CCN(Cc1ccccc1)C(c1ccncc1)c1nnnn1C(C)(C)C (stereo not given) | 102 | 76% (inactive) | 102% (inactive) | 99.5% (inactive) | 78.6% (inactive) | -0.555% (inactive) | 79.1 | 78.6 | -5.73% (inactive) | 4.26% (inactive)
COc1cccc(-c2noc(-c3cccs3)n2)c1 | 96.5 | 87% (inactive) | 96.5% (inactive) | 75.1% (inactive) | 81.5% (inactive) | -29.2% (inactive) | 111 | 81.5 | 2.08% (inactive) | -4.29% (inactive)
Cc1nn(-c2ccc(Cl)cc2)c2sc(C(=O)N3CCN(c4ccccn4)CC3)cc12 | 103 | 80% (inactive) | 103% (inactive) | 51.6% (inactive) | 67.2% (inactive) | 9.58% (inactive) | 57.6 | 67.2 | -5.84% (inactive) | -2.54% (inactive)
CC(=O)Nc1ccccc1OCc1nnc(-c2cccs2)o1 | 97 | 93% (inactive) | 97% (inactive) | 82.1% (inactive) | 98.1% (inactive) | 15.9% (inactive) | 82.1 | 98.1 | -2.86% (inactive) | -3.97% (inactive)
COc1ccc(-c2cc(C(F)(F)F)nc(N3CCN(c4ccc(F)cc4)CC3)n2)cc1OC | 78.5 | 88% (inactive) | 78.5% (inactive) | 71.7% (inactive) | 85.5% (inactive) | 6.42% (inactive) | 79.1 | 85.5 | -2.97% (inactive) | 13.9% (inactive)
Cn1nnnc1SCc1cn2cccnc2n1 | 112 | 90.5% (inactive) | 112% (inactive) | 101% (inactive) | 89.3% (inactive) | -0.09% (inactive) | 89.4 | 89.3 | -5.33% (inactive) | -3.33% (inactive)
COCCn1nnnc1CN(Cc1cccnc1)Cc1cc2cc(OC)ccc2[nH]c1=O | 91 | 75% (inactive) | 91% (inactive) | 98.6% (inactive) | 88.3% (inactive) | 8.82% (inactive) | 79.5 | 88.3 | -7.07% (inactive) | 4.26% (inactive)
O=C(Nc1ccccc1N1CCOCC1)c1ccc2ccccc2n1 | 90 | 83.5% (inactive) | 90% (inactive) | 67.4% (inactive) | 79.4% (inactive) | -12.4% (inactive) | 91.9 | 79.4 | -4.74% (inactive) | -2% (inactive)
COC(=O)c1ccccc1NC(=O)CSc1nnc(-c2ccncc2)o1 | 98 | 81.5% (inactive) | 98% (inactive) | 103% (inactive) | 101% (inactive) | 8.3% (inactive) | 92.4 | 101 | -4.67% (inactive) | 0.95% (inactive)
Cc1noc(C)c1C(=O)OCC(=O)Nc1ccccc1C(=O)NC(C)c1ccccc1 (stereo not given) | 90.5 | 86% (inactive) | 90.5% (inactive) | 70.5% (inactive) | 87.2% (inactive) | -6.91% (inactive) | 94.1 | 87.2 | -4.93% (inactive) | 6.72% (inactive)
